Two compounds from ChEMBL document CHEMBL4196009, “Novel vitexin-inspired scaffold against leukemia” (Eur J Med Chem, 2018) can be followed below.

The test system of series [1] is KOPN-8. The series can be described thus: Downregulation of total Rb expression in human KOPN8 cells after 24 hrs by Western blot analysis. Format: cell-based. Particulars: kopn-8, 24 h. The method in brief:
(§1)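 KOPN-8 cells were treated at 10–100 µM final, with or without N-acetylcysteine co-addition, for 3 h and 24 h. Lysates were analysed by Western blot for PARP cleavage, Mcl-1, phospho-Ser2 RNAPII CTD, c-Myc, total Rb and pRb. Levels are relative to the vehicle control.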
On the technique in general: A western blot detects proteins with antibodies after separation by electrophoresis.

Series [2] concerns KOPN-8. The series can be described thus: Induction of apoptosis in human KOPN8 cells assessed as upregulation of cleaved PARP level at 100 uM pre-treated with NAC for 1 hr and measured after 24 hrs by Western blot analysis. The format is functional, cell-based. The gist of the method: (§2)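 KOPN-8 cells were exposed to compound for 3 h and 24 h, with or without N-acetylcysteine added to a parallel set as antioxidant. Lysates were analysed by Western blot for cleaved PARP, Mcl-1, Ser-2-phosphorylated RNAPII CTD, cMyc, total Rb and pRb. Signals were compared against controls for dose-dependent change.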

For a further series, the system named is MCF7. The series is described as follows: Induction of oxidative stress in human MCF7 cells transfected with mRuby-Mito-7 with fugene assessed as increase in intracellular total ROS levels at 50 uM treated 30 mins post NAC addition measured after 1 hr by fluorimetric analysis. The format is functional, cell-based. The method in brief:
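MCF-7 cells carried an mRuby-Cox8A mitochondrial label. They were exposed to 50 of compound, alone or together with 50 of N-acetylcysteine, for 1 h. Cells were then stained with CellROX green (ex/em 485/520 nm) plus Hoechst 33342 nuclear stain. Total and mitochondrial ROS fluorescence was imaged in live cells and quantified relative to control.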

The next series relates to SUP-B15. The series is described as follows: Induction of apoptosis in human SUP-B15 cells assessed as early apoptotic cells at 10 uM after 24 hrs by Annexin V-FITC/propidium iodide staining-based flow cytometry (reference value: 0.1%). The format is functional. On the technique in general: A flow cytometer gives signals particle by particle.
For series [3], the target named is T1, Retinoblastoma-associated protein (Homo sapiens) (UniProt P06400).
T1 sequence (whole entry): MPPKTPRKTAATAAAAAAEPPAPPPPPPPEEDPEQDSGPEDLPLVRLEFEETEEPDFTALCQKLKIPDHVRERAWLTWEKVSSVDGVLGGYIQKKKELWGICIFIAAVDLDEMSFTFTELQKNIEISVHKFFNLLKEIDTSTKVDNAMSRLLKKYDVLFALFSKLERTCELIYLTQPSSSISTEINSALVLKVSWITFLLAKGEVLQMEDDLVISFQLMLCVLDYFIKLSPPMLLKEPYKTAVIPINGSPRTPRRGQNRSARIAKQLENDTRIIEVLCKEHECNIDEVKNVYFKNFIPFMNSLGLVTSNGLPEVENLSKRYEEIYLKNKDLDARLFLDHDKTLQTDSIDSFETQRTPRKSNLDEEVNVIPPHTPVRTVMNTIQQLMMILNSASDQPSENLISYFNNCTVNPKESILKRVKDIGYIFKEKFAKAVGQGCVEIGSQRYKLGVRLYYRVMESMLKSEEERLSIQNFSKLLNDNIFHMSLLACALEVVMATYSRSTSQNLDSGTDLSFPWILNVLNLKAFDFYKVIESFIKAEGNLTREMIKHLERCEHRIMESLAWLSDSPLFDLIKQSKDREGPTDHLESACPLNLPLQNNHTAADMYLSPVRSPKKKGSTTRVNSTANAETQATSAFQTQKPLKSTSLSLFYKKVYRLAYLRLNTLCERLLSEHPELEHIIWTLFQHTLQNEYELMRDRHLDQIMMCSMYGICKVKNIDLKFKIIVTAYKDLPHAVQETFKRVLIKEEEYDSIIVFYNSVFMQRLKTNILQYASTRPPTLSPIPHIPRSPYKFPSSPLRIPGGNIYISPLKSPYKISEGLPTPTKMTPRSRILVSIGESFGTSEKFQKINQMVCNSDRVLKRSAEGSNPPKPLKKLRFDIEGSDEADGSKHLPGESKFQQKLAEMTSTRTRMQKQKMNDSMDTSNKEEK
The series is described as follows: Inhibition of Rb phosphorylation in human KOPN8 cells assessed as ratio of phosphorylated Rb to total Rb levels at 30 uM pre-treated with NAC for 1 hr and measured after 24 hrs by Western blot analysis relative to control. The format is cell-based. The method in brief: (§3)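 KOPN-8 pre-B ALL cells were treated for 3 h and 24 h, with or without N-acetyl cysteine added to a parallel set of cells as an antioxidant/ROS quencher. Lysates were analysed by Western blot for phosphorylated Rb and total Rb. The same blots also probed PARP cleavage, Mcl-1, Ser-2-phosphorylated RNAPII CTD and cMyc.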

Series [4] concerns KOPN-8. The series can be described thus: Induction of apoptosis in human KOPN8 cells assessed as effect on Mcl-1 level at 100 uM pre-treated with NAC for 1 hr and measured after 3 hrs by Western blot analysis relative to control. The format is functional. The method in brief:
as §2

Series [5] is filed under the species Homo sapiens. The series can be described thus: Inhibition of RNA polymerase 2 C-terminal domain phosphorylation at Ser2 residue in human KOPN8 cells at 10 uM pre-treated with NAC for 1 hr and measured after 3 hrs by Western blot analysis relative to control. The format is cell-based. The gist of the method: as §2
For series [6], the target named is T1, Retinoblastoma-associated protein (Homo sapiens). The series can be described thus: Inhibition of Rb phosphorylation in human KOPN8 cells assessed as ratio of phosphorylated Rb to total Rb levels at 10 uM after 24 hrs by Western blot analysis relative to control. The format is cell-based. The method in brief:
as §3

The species entered for series [7] is Homo sapiens. The series is described as follows: Inhibition of RNA polymerase 2 C-terminal domain phosphorylation at Ser2 residue in human KOPN8 cells at 30 uM after 24 hrs by Western blot analysis relative to control. The format is cell-based. The gist of the method: as §2
Series [8] concerns KOPN-8. The series is described as follows: Cell cycle arrest in human KOPN8 cells assessed as accumulation at G2/M phase at 10 uM after 24 hrs by propidium iodide staining-based flow cytometry (reference value: 9.67%). Format: functional. The method in brief: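 KOPN-8 cells treated 24 h alongside a DMSO vehicle and a staurosporine (2.0 µM) positive control. Apoptosis was scored by FITC Annexin V / propidium iodide flow cytometry with quadrant gating (early, late apoptotic). DNA content was measured by PI staining to give the percentage of cells in G0/G1, S and G2/M. Groups were compared by t-test; error bars are SD.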

Series [9] deals with KOPN-8. The series can be described thus: Effect on c-Myc expression in human KOPN8 cells at 10 uM after 3 hrs by Western blot analysis relative to control. The format is functional. The method in brief: as §1
Series [10] concerns KOPN-8. The series can be described thus: Induction of apoptosis in human KOPN8 cells assessed as upregulation of cleaved PARP level at 0.5 uM after 24 hrs by Western blot analysis. The format is functional, cell-based. The method in brief: as §2
Series [11] concerns KOPN-8. The series is described as follows: Induction of apoptosis in human KOPN8 cells assessed as upregulation of cleaved PARP level at 0.5 uM after 3 hrs by Western blot analysis. Format: functional, cell-based. The method in brief: as §2
Series [12] concerns MDA-MB-231. The series can be described thus: Cell cycle arrest in human MDA-MB-231 cells assessed as accumulation at G0/G1 phase at 5 uM after 24 hrs by propidium iodide staining-based flow cytometry (reference value: 70.47%). The format is functional.
The species entered for series [13] is Homo sapiens. The series is described as follows: Inhibition of RNA polymerase 2 C-terminal domain phosphorylation at Ser2 residue in human KOPN8 cells at 0.5 uM after 24 hrs by Western blot analysis. Format: cell-based. The method in brief: as §2
The subject of series [14] is MDA-MB-231. The series can be described thus: Cell cycle arrest in human MDA-MB-231 cells assessed as accumulation at G2/M phase at 5 uM after 24 hrs by propidium iodide staining-based flow cytometry (reference value: 9.38%). Format: functional.
Series [15] has as its system KOPN-8. The series is described as follows: Induction of apoptosis in human KOPN8 cells assessed as upregulation of cleaved PARP level at 0.5 uM pre-treated with NAC for 1 hr and measured after 24 hrs by Western blot analysis. Format: functional, cell-based. The gist of the method:
as §2

The source made the active and inactive calls. The calls are words filed in the database; no cut-off is given here.

As for `COc1ccc(-c2c(I)c(=O)c3c(OC)cc(OC)cc3n2S(=O)(=O)c2ccc(OC)cc2)cc1`, the Activity entry in the series with KOPN-8 [1] is given as “Dose-dependent effect”; in the series on SUP-B15 it was 0.1%; in the series on KOPN-8 [8], 27.12%. Further, in the series on KOPN-8 [2], the result was Active. Further, the outcome with MCF7 was inactive. The fold change (FC) in series [3] came to 1; in the series on KOPN-8 [4], 0.5; in the series filed under Homo sapiens [5], 1; in [6] it was 1; in the series listed under Homo sapiens [7], 1.6; in the series on KOPN-8 [9], 0.9.

As for `CN(C)C(=O)c1cc2cnc(Nc3ccc(N4CCNCC4)cn3)nc2n1C1CCCC1` [RIBOCICLIB], the result in the series with KOPN-8 [10] was inactive. Further, the outcome in the series on KOPN-8 [11] and in the series on KOPN-8 [15] was Active. In addition, the Activity with MDA-MB-231 [12] is 90.85%; in the series with MDA-MB-231 [14] it was 4.51%. Also, the fold change (FC) in the series listed under Homo sapiens [13] is 2.3.
